Measured values: ChEMBL document CHEMBL1795232, “Benzoxazinones as potent positive allosteric AMPA receptor modulators: part I” (Bioorg Med Chem Lett, 2011)

Legend:
Rattus norvegicus [1] = species on record: Rattus norvegicus; assay: Positive allosteric modulation at AMPA receptor in Sprague-Dawley rat embryonic hippocampal neuron assessed as concentration required to double the steady-state current induced by glutamate by patch-clamp assay; format: tissue-based; conditions: Hippocampus
Procedure, shortened: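 Hippocampal neurons from E18 Sprague-Dawley rats, cultured 4-7 days, whole-cell voltage-clamped at -80 mV at room temperature. Cells were pretreated 20 s with saline or modulator by superfusion, then given 500 µM glutamate with or without modulator for 1 s. Mean plateau current at 600-900 ms was taken. EC2x is the concentration doubling the steady-state glutamate current.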

[2] = Displacement of [3H]AMPAKINE from AMPA receptor in rat forebrain
Rattus norvegicus [3] = species on record: Rattus norvegicus; assay: Positive allosteric modulation at AMPA receptor in Sprague-Dawley rat adult hippocampal slice assessed as increase in field excitatory postsynaptic potential amplitude at 30 uM; format: tissue-based; conditions: Hippocampus
Procedure, shortened: (§1)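 Transverse hippocampal slices from adult male Sprague-Dawley rats (4-6 weeks) held on nylon net in a rapid-flow linear interface chamber. Schaffer-commissural fibers stimulated with paired pulses (200 ms interval) at 0.05 Hz. After a 20-30 min stable baseline, compound infused 30 min, then washed out with control ACSF. DMSO stocks diluted into ACSF. Read-out was percentage increase in fEPSP amplitude.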

Rattus norvegicus [4] = species on record: Rattus norvegicus; assay: Positive allosteric modulation at AMPA receptor in Sprague-Dawley rat adult hippocampal slice assessed as increase in field excitatory postsynaptic potential amplitude at 10 uM; format: tissue-based; conditions: Hippocampus; procedure, shortened: as §1
Rattus norvegicus [5] = species on record: Rattus norvegicus; assay: Positive allosteric modulation at AMPA receptor in Sprague-Dawley rat adult hippocampal slice assessed as increase in field excitatory postsynaptic potential amplitude at 1 uM; format: tissue-based; conditions: Hippocampus; procedure, shortened: as §1
Rattus norvegicus [6] = species on record: Rattus norvegicus; assay: Positive allosteric modulation at AMPA receptor in Sprague-Dawley rat adult hippocampal slice assessed as increase in field excitatory postsynaptic potential amplitude at 3 uM; format: tissue-based; conditions: Hippocampus; procedure, shortened: as §1

C=CCN1COc2cc3c(cc2C1=O)OC1CCCN1C3=O (stereo unspecified)
Activity (Rattus norvegicus [1]): 0.5 µM
Ki [2]: 18 µM

O=C1c2cc3c(cc2OC2CCCN12)COCO3 (stereo unspecified)
Activity (Rattus norvegicus [1]): 1.1 µM

O=C1c2cc3c(cc2OC2CCCN12)OCOC3 (stereo unspecified)
Activity (Rattus norvegicus [1]): 22 µM

COc1ccc(C(=O)N2CCCC2=O)cc1
Activity (Rattus norvegicus [1]): > 1000 µM

CC(C)CN1COc2cc3c(cc2C1=O)OC1CCCN1C3=O (stereo unspecified)
Activity (Rattus norvegicus [1]): 41 µM

O=C1NCOc2cc3c(cc21)OC1CCCN1C3=O (stereo unspecified)
Activity (Rattus norvegicus [3]): 5%
Activity (Rattus norvegicus [1]): 5 µM
Ki [2]: 225 µM

O=C1c2cc3c(cc2OC2CCCN12)OCCO3 (stereo unspecified)
Activity (Rattus norvegicus [1]): 2.3 µM

CN1COc2cc3c(cc2C1=O)OC1CCCN1C3=O (stereo unspecified)
Activity (Rattus norvegicus [1]): 0.1 µM
Activity (Rattus norvegicus [4]): 19%
Ki [2]: 18 µM

NS(=O)(=O)c1cc2c(cc1Cl)NC(C1CC3C=CC1C3)NS2(=O)=O (stereo unspecified)
Activity (Rattus norvegicus [1]): 1.6 µM

O=C1c2cc3c(cc2OC2CCCN12)CCCO3 (stereo unspecified)
Activity (Rattus norvegicus [1]): 1.1 µM

O=C1c2cc3c(cc2OCN1CCF)C(=O)N1CCCC1O3 (stereo unspecified)
Activity (Rattus norvegicus [1]): 0.5 µM
Activity (Rattus norvegicus [4]): 9%
Ki [2]: 33 µM

O=C1c2cc3c(cc2OCN1CC(F)(F)F)C(=O)N1CCCC1O3 (stereo unspecified)
Activity (Rattus norvegicus [1]): 8.8 µM
Activity (Rattus norvegicus [5]): 0%
Ki [2]: 330 µM

O=C1c2cc3c(cc2OCN1C1CC1)C(=O)N1CCCC1O3 (stereo unspecified)
Activity (Rattus norvegicus [1]): 0.8 µM
Activity (Rattus norvegicus [4]): 10%
Ki [2]: 26 µM

C#CCN1COc2cc3c(cc2C1=O)OC1CCCN1C3=O (stereo unspecified)
Activity (Rattus norvegicus [1]): 0.25 µM
Activity (Rattus norvegicus [6]): 6%
Ki [2]: 7 µM

CC(CNS(=O)(=O)C(C)C)c1ccc(-c2ccsc2)cc1 (stereo unspecified)
Activity (Rattus norvegicus [1]): 0.07 µM

O=C1c2cc3c(cc2OCN1C1CCCC1)C(=O)N1CCCC1O3 (stereo unspecified)
Activity (Rattus norvegicus [1]): 7 µM
Ki [2]: 163 µM

CC(C)N1COc2cc3c(cc2C1=O)OC1CCCN1C3=O (stereo unspecified)
Activity (Rattus norvegicus [1]): 0.9 µM
Activity (Rattus norvegicus [4]): 3%
Ki [2]: 100 µM

O=C1c2cc3c(cc2OC2CCCN12)OC1CCCN1C3=O (stereo unspecified)
Activity (Rattus norvegicus [1]): 2.6 µM

CCCN1COc2cc3c(cc2C1=O)OC1CCCN1C3=O (stereo unspecified)
Activity (Rattus norvegicus [1]): 2.5 µM
Activity (Rattus norvegicus [5]): 0%
Ki [2]: 70 µM

CCN1COc2cc3c(cc2C1=O)OC1CCCN1C3=O (stereo unspecified)
Activity (Rattus norvegicus [1]): 0.2 µM
Activity (Rattus norvegicus [4]): 17%
Ki [2]: 20 µM

O=C1c2cc3c(cc2OC2CCCN12)C(=O)N1CCCC1O3 (stereo unspecified)
Activity (Rattus norvegicus [1]): 0.06 µM
